Sampled rows, rich in hits. Any-hit rate of the full collection: about 2.3%.
STAT3 blocker – IL-6 driven STAT3 reporter inhibitors, primary screen, U3A cells, luciferase, luminescence, MLSCN library | AID 862, 2007 | inhibition, % at 5.5 µM | 0.89% of 190,000 active | IL-6 STAT3-luciferase reporter; host cell line lacks STAT1;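 active = inhibition above the mean inhibition across all screened compounds plus 3 SD, cut at about 44% in these data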
STAT1 inh – STAT1 signaling inhibitors, primary screen, cell-based, HTS, luciferase reporter | NIH 3T3 STAT1-luciferase reporter, IFN-gamma, luminescence | inhibition, % at 5.5 µM | 0.35% of 200,000 active;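 active = inhibition above a set limit, the mean inhibition across all tested compounds plus 3 SD, cut at about 34% in these data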
PPC-1+TRAIL kill – compounds killing PPC-1 cancer cells with TRAIL present, primary screen, TRAIL potentiator project, ATPLite luminescence, uHTS; PPC-1 cells + TRAIL, ATPLite viability luminescence; cell killing (% activity), % at 4 µM or 5 µM; 0.41% of 220,000 active;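 active = cell killing above 50% in the first pass at 4 µM, then a duplicate retest at 5 µM averaging 50% or more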
HSP90 inh – HSP90 inhibitors, primary screen, cell lysate, luminescence; 0.91% of 290,000 active; Heat shock protein HSP 90 (rabbit reticulocyte lysate; luciferase refolding); AID 1789, 2009; Rabbit reticulocyte lysate, luciferase refolding luminescence, 3 h; inhibition, % at 5.6 µM;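 active = inhibition above the screen-wide mean plus 3 SD, computed separately per campaign, cut at about 16% in these data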;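 also: inhibitors lower the luminescence because luciferase stays unfolded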
TRAIL sens C8 – viability loss with TRAIL in NB7+C8 cells, primary screen, TRAIL sensitizer project, cell-based, ATPlite luminescence; inhibition (viability loss, TRAIL sensitization), % at 10 µM; AID 624354, 2012; 1% of 360,000 active;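 active = compounds causing at least 50% loss of cell viability in the single-dose screen, relative to plate controls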
STAT3 activator – IL-6 driven STAT3 reporter potentiators, primary screen, U3A cells, luciferase, luminescence, MLSCN library; IL-6 STAT3-luciferase reporter; 100% = signal with IL-6 EC80 alone; AID 871, 2007; 0.91% of 190,000 active; activation (% of control), % at 5.6 µM;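 active = activation above the screen-wide mean of compound activation plus 3 SD, cut at about 130% in these data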
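Material: STAT3-luciferase reporter U3A cells; Probe or stimulus: IL-6 (33 ng/mL); Incubation: compound pre-incubation 1 h before IL-6, then 6 h stimulation at 37 °C; Technique: luminescence from STAT3-driven luciferase reporter; Evaluation: % activation versus median of IL-6-stimulated wells; Controls: IL-6-only high control.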
HSP90 confirm – HSP90 inhibitors, confirmation, cell lysate, luminescence | shares compounds with HSP90 inh | rabbit reticulocyte lysate, luciferase refolding luminescence, 3 h | inhibition, % at 5.9 µM | 64% of 2,300 active; in the data active = inhibition above about 18%
FLuc counter – firefly luciferase inhibitors, HSP90 counter-screen, confirmation, artefact control for HSP90 inhibitor project, biochemical, luminescence, triplicate. shares compounds with HSP90 inh. purified native firefly luciferase. inhibition, % at 5.9 µM. 48% of 2,300 active;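 active = inhibition above the mean inhibition of all tested sample wells plus 3 SD, cut at about 10% in these data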
Target sequence (P08659 whole entry, looked up): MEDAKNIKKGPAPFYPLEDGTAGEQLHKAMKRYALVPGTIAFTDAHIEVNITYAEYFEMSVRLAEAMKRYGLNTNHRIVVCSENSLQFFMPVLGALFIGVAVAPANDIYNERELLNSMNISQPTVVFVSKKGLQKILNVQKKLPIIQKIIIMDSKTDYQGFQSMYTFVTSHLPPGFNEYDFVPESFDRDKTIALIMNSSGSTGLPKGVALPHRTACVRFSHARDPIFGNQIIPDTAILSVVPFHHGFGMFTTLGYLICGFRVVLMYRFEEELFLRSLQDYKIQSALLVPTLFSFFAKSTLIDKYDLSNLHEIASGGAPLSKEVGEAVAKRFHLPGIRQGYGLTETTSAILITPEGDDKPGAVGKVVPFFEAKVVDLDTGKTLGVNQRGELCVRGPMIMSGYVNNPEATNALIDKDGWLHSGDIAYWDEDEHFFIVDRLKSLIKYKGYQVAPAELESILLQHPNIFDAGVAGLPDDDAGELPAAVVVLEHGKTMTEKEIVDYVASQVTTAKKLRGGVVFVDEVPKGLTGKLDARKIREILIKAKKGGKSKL
A number is an active result.

Results for CC(=O)c1ccccc1OCCCN1CCCCC1 ?
STAT3 blocker: inactive; STAT1 inh: inactive; PPC-1+TRAIL kill: inactive; HSP90 inh: 28; TRAIL sens C8: inactive; STAT3 activator: inactive; HSP90 confirm: inactive; FLuc counter: inactive

What do the screens show for `Cn1nc(-c2ccc(Cl)cc2)nc2c(=O)n(C)c(=O)nc1-2`?
STAT3 blocker: 74; STAT1 inh: 88; PPC-1+TRAIL kill: inactive; HSP90 inh: 95; STAT3 activator: inactive; HSP90 confirm: 97; FLuc counter: 90

Results for Cc1ccc(C2NC(=O)NC3=C2CCc2ccccc23)cc1 (centres undefined) ?
STAT3 blocker: inactive; STAT1 inh: inactive; PPC-1+TRAIL kill: inactive; HSP90 inh: 23; TRAIL sens C8: inactive; STAT3 activator: 134; HSP90 confirm: 52; FLuc counter: 67

Results for CCC12CN(C(=O)c3ccco3)CC(CC)(CN(C(=O)c3ccco3)C1)C2=O ?
HSP90 inh: inactive; TRAIL sens C8: inactive

What do the screens show for `O=C1COc2ccc3ccccc3c21`?
HSP90 inh: 24.9; TRAIL sens C8: inactive; HSP90 confirm: inactive; FLuc counter: inactive

What do the screens show for `CN1C2CCC1/C(=C\c1ccc(F)cc1)C(=O)/C2=C/c1ccc(F)cc1`?
STAT3 blocker: inactive; STAT1 inh: inactive; PPC-1+TRAIL kill: inactive; HSP90 inh: inactive; TRAIL sens C8: inactive; STAT3 activator: inactive

Results for COc1ccc(C(=O)OCC(=O)Nc2sccc2C(N)=O)cc1OC ?
PPC-1+TRAIL kill: inactive; HSP90 inh: inactive; TRAIL sens C8: inactive

How did COc1ccc(CCNC(=O)C2CC(c3ccccc3[N+](=O)[O-])=NO2)cc1 (centres undefined) do in these assays?
STAT3 blocker: inactive; STAT1 inh: inactive; PPC-1+TRAIL kill: inactive; HSP90 inh: inactive; TRAIL sens C8: inactive; STAT3 activator: inactive

Results for CC(OC(=O)CCc1nc2ccccc2[nH]c1=O)C(=O)c1ccccc1 (centres undefined) ?
STAT3 blocker: inactive; STAT1 inh: inactive; PPC-1+TRAIL kill: inactive; HSP90 inh: inactive; TRAIL sens C8: inactive; STAT3 activator: inactive

Results for Cc1ccc(CSc2nnc(SCC(=O)N/N=C/C=C/c3ccccc3[N+](=O)[O-])s2)cc1 ?
STAT3 blocker: inactive; STAT1 inh: inactive; PPC-1+TRAIL kill: inactive; HSP90 inh: inactive; TRAIL sens C8: inactive; STAT3 activator: inactive

How did O=C(CNS(=O)(=O)c1ccccc1)OCC(=O)c1ccccc1Cl do in these assays?
HSP90 inh: 22; TRAIL sens C8: inactive; HSP90 confirm: inactive; FLuc counter: inactive

What do the screens show for `CN(Cc1ccccc1)c1nc(-c2ccc([N+](=O)[O-])cc2)nc2ccccc12`?
STAT3 blocker: inactive; STAT1 inh: inactive; PPC-1+TRAIL kill: inactive; HSP90 inh: inactive; TRAIL sens C8: inactive; STAT3 activator: inactive

What do the screens show for `O=C1CCCc2nc3c(cc21)C(O)Oc1c-3ccc2ccccc12` (centres undefined)?
STAT3 blocker: inactive; STAT1 inh: inactive; PPC-1+TRAIL kill: inactive; HSP90 inh: 31; TRAIL sens C8: inactive; STAT3 activator: inactive; HSP90 confirm: 38; FLuc counter: inactive

How did CCNC(=O)C1(C)CCN(C(=O)CCc2ccccc2)C1 (centres undefined) do in these assays?
TRAIL sens C8: inactive

What do the screens show for `Cc1ccc(C(=O)Nc2cccc(C(=O)N/N=C/c3ccccc3F)c2)cc1`?
HSP90 inh: 19; TRAIL sens C8: inactive; HSP90 confirm: inactive; FLuc counter: inactive

How did CC(C)c1ccc(/C=C2\SC(N3CCCC3)=NC2=O)cc1 do in these assays?
STAT3 blocker: inactive; STAT1 inh: inactive; PPC-1+TRAIL kill: inactive; HSP90 inh: 19; TRAIL sens C8: inactive; STAT3 activator: inactive; HSP90 confirm: inactive; FLuc counter: inactive
